Test [1] concerns Mycobacterium tuberculosis. The test can be described thus: Antimycobacterial activity against active stage of Mycobacterium tuberculosis H37Ra ATCC 25177 by XRMA. It counts as functional, organism-based. In outline: (§1)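 Mtb H37Ra in M. pheli medium (pH 6.6) in 96-well plates. XTT reduction menadione read-out at 470 nm, with DMSO vehicle as 100% growth. MIC derived from the dose-response curve. Duplicates, average ± standard deviation.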

Test [2] deals with Mycobacterium tuberculosis. The test can be described thus: Antimycobacterial activity against dormant stage of Mycobacterium tuberculosis H37Ra ATCC 25177 by XRMA. It counts as functional, organism-based. In outline: as §1
The test system of test [3] is Mycobacterium tuberculosis. The test can be described thus: Antimycobacterial activity against active stage of Mycobacterium tuberculosis H37Ra ATCC 25177 at 3 to 30 ug/ml by XRMA relative to control. Type of test: functional. Put shortly: (§2)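 Mtb H37Ra, from a -80 °C stock subcultured once in liquid medium, grown in M. pheli minimal medium (KH2PO4, trisodium citrate, MgSO4, asparagine, glycerol; pH 6.6) in 96-well plates. Primary screen at 30, 10 and 3 µg/mL. XTT reduction menadione read-out at 470 nm against cell-free blank. % inhibition = (control − compound)/(control − blank) × 100, with DMSO-vehicle wells as 100% growth. Duplicates.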

Test [4] relates to Mycobacterium tuberculosis. As to the kind of experiment: Antimycobacterial activity against dormant stage of Mycobacterium tuberculosis H37Ra ATCC 25177 at 3 to 30 ug/ml by XRMA relative to control. It counts as functional. Put shortly:
as §2

The test system of the next test is Bacillus subtilis. As to the kind of experiment: Antibacterial activity against Bacillus subtilis NCIM 2079 at 3 ug/ml after 8 hrs relative to control. It counts as functional. Put shortly:
(§3)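 Cultures grown to OD600 of 1, then set at 0.1 OD600 and exposed to compound at 3 µg/mL for 8 h at 37 °C. Ampicillin was the positive control. Activity is reported as % inhibition.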

The test system of a further test is Staphylococcus aureus. The test can be described thus: Antibacterial activity against Staphylococcus aureus NCIM 2010 at 3 ug/ml after 8 hrs relative to control. Type of test: functional. In outline:
as §3

≈ marks a conversion by molar mass, not a printed value. Calls of active or inactive are those of the source. The rule behind the calls is not given here.

This is an account of results in ChEMBL document CHEMBL4257499, “Triazole-diindolylmethane conjugates as new antitubercular agents: synthesis, bioevaluation, and molecular docking” (Medchemcomm, 2018).

Broadly, the IC50 is the concentration needed to halve the response being measured. Low values mean higher potency, high ones lower potency. For orientation: IC90 means the concentration needed for an effect of 90%. The low end stands for greater potency, the high end for weaker potency. With `O=[N+]([O-])c1cccc(-n2cc(C(c3c[nH]c4ccc(Br)cc34)c3c[nH]c4ccc(Br)cc34)nn2)c1`, the IC50 amounted to 6.25 µg/mL (≈ 10.6 µM) in test [1] and 2.56 µg/mL (≈ 4.32 µM) in test [2]. Moreover, the 90% effect concentration (IC90) in test [1] and in test [2] was above 30 µg/mL in each case. In addition, the results for the Activity (in test [3]; in test [4]; in the test on Bacillus subtilis) were above 87.18%, above 87.18% and above 70%, respectively.
On to `Clc1ccc(-n2cc(C(c3c[nH]c4ccc(Br)cc34)c3c[nH]c4ccc(Br)cc34)nn2)cc1`, for which the Activity is listed as above 88.22% in test [3], above 88.22% in test [4] and above 70% with Bacillus subtilis.
For the compound `CC(=O)Nc1ccc(-n2cc(C(c3c[nH]c4ccc(Br)cc34)c3c[nH]c4ccc(Br)cc34)nn2)cc1`, the figures for the IC50 in test [1] and in test [2] were 1.52 µg/mL (≈ 2.52 µM) and 1 µg/mL (≈ 1.65 µM), respectively. Moreover, the values for the 90% effect concentration (IC90) in test [1] and in test [2] were 6.16 µg/mL (≈ 10.2 µM) and 3 µg/mL (≈ 4.96 µM), respectively. Moreover, the Activity is on record as above 87.18% in test [3], above 87.18% in test [4] and above 70% in the test with Bacillus subtilis.
Take `COc1ccccc1-n1cc(C(c2c[nH]c3ccccc23)c2c[nH]c3ccccc23)nn1`: the outcome in test [3] and in test [4] was Active.
Take `Brc1ccc2[nH]cc(C(c3cn(-c4ccccc4)nn3)c3c[nH]c4ccc(Br)cc34)c2c1`: the IC50 is 2.19 µg/mL (≈ 4 µM) in test [1] and 1.55 µg/mL (≈ 2.83 µM) in test [2]. Further, the figures for the concentration for an effect of 90% (IC90) in test [1] and in test [2] were 30 µg/mL (≈ 54.8 µM) and 9.39 µg/mL (≈ 17.2 µM), respectively. Besides, the Activity is above 87.18% in test [3], above 87.18% in test [4] and above 70% in the test on Bacillus subtilis.
Regarding `COc1ccc(-n2cc(C(c3c[nH]c4ccccc34)c3c[nH]c4ccccc34)nn2)cc1`, the outcome in test [3] and in test [4] was Active.
Turning to `Cc1ccc(-n2cc(C(c3c[nH]c4ccccc34)c3c[nH]c4ccccc34)nn2)cc1`, the result in test [3] and in test [4] was Active.
On to `O=[N+]([O-])c1ccccc1-n1cc(C(c2c[nH]c3ccc(Br)cc23)c2c[nH]c3ccc(Br)cc23)nn1`, for which the IC50 is 2.27 µg/mL (≈ 3.83 µM) in test [1] and 1 µg/mL (≈ 1.69 µM) in test [2]. The IC90 in test [1] was above 30 µg/mL; in test [2] it was 30 µg/mL (≈ 50.7 µM). Besides, the Activity in test [3] and in test [4] was above 87.18% throughout.
Consider `Clc1cccc(-n2cc(C(c3c[nH]c4ccccc34)c3c[nH]c4ccccc34)nn2)c1`, for which the IC50 in test [1] was 2.04 µg/mL (≈ 4.81 µM); in test [2], 0.37 µg/mL (≈ 0.873 µM). In addition, the concentration for an effect of 90% (IC90) in test [1] and in test [2] was above 30 µg/mL in each case. In addition, the Activity in test [3] and in test [4] was above 87.18% each time.
Regarding `c1ccc(-n2cc(C(c3c[nH]c4ccccc34)c3c[nH]c4ccccc34)nn2)cc1`, the outcome in test [3] and in test [4] was Active.
As to `O=[N+]([O-])c1ccccc1-n1cc(C(c2c[nH]c3ccccc23)c2c[nH]c3ccccc23)nn1`, the outcome in test [3] and in test [4] was Active.
Consider `Clc1cccc(-n2cc(C(c3c[nH]c4ccc(Br)cc34)c3c[nH]c4ccc(Br)cc34)nn2)c1`, for which the IC50 turned out to be 0.22 µg/mL (≈ 0.378 µM) in test [1] and 0.12 µg/mL (≈ 0.206 µM) in test [2]. Also, the figures for the IC90 in test [1] and in test [2] were 13.5 µg/mL (≈ 23.2 µM) and 9.84 µg/mL (≈ 16.9 µM), respectively. For the same compound, the figures for the Activity (in the test on Staphylococcus aureus; in test [3]; in test [4]) were 71.77%, above 87.18% and above 87.18%, respectively.
For the compound `COc1ccc(-n2cc(C(c3c[nH]c4ccc(Br)cc34)c3c[nH]c4ccc(Br)cc34)nn2)cc1`, the Activity in test [3] and in test [4] was above 88.22% in each case.
In the case of `Clc1ccc(-n2cc(C(c3c[nH]c4ccccc34)c3c[nH]c4ccccc34)nn2)cc1`, the result in test [3] and in test [4] was Active.
On to `CC(=O)Nc1ccc(-n2cc(C(c3c[nH]c4ccccc34)c3c[nH]c4ccccc34)nn2)cc1`, for which the outcome in test [3] and in test [4] was Active.
In test [1], `CO[C@H]1/C=C/O[C@@]2(C)Oc3c(C)c(O)c4c(O)c(c(/C=N/N5CCN(C)CC5)c(O)c4c3C2=O)NC(=O)/C(C)=C\C=C\[C@H](C)[C@H](O)[C@@H](C)[C@@H](O)[C@@H](C)[C@H](OC(C)=O)[C@@H]1C` [RIFAMPIN] showed a concentration for half-maximal inhibition (IC50) of 0.02 µg/mL (≈ 0.0243 µM) and a 90% effect concentration (IC90) of 0.53 µg/mL (≈ 0.644 µM). For the same compound, in test [2], the IC90 was found to be 0.8 µg/mL (≈ 0.972 µM).
On to `COc1ccccc1-n1cc(C(c2c[nH]c3ccc(Br)cc23)c2c[nH]c3ccc(Br)cc23)nn1`, for which the outcome in test [3] and in test [4] was Active.
Regarding `Cc1ccc(-n2cc(C(c3c[nH]c4ccc(Br)cc34)c3c[nH]c4ccc(Br)cc34)nn2)cc1`, the result in test [3] and in test [4] was Active.
Turning to `O=[N+]([O-])c1ccc(-n2cc(C(c3c[nH]c4ccccc34)c3c[nH]c4ccccc34)nn2)cc1`, the result in test [3] and in test [4] was Active.
In the case of `O=[N+]([O-])c1ccc(-n2cc(C(c3c[nH]c4ccc(Br)cc34)c3c[nH]c4ccc(Br)cc34)nn2)cc1`, the values for the IC50 in test [1] and in test [2] were 14.8 µg/mL (≈ 25 µM) and 2.96 µg/mL (≈ 5 µM), respectively. The IC90 in test [1] and in test [2] was above 30 µg/mL throughout. Besides, the Activity in test [3] and in test [4] was above 87.18% in each case.
